This passage reports Tm and folding enthalpy results from the array DNA melting data of Ke et al. (doi:10.1101/2024.01.08.574731).

Series [1] in a line: melting temperature; fluorescence melt of hairpins on a sequencing array, two-state fit, raised by 9.35 °C to match UV melts. The settings on record: sodium 0.088 M. In short, it runs like this: (§1)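 Two-state fits, bootstrapped, provided melting temperature and folding enthalpy from Cy3 fluorescence normalised to pre-quench Cy3 and to control constructs. Library hairpins with annealed Cy3 and quencher oligos were imaged on a sequenced MiSeq flow cell in 50 mM Na-HEPES pH 8.0, 25 mM NaCl, at 2.5 °C intervals up to 60 °C. Four replicates were combined with inverse-variance weighting. A 9.35 °C upward shift was applied to fitted temperatures to match UV melts.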

Series [2] can be described thus: folding enthalpy; higher = less favourable; fluorescence melt of hairpins on a sequencing array, two-state fit. The settings on record: sodium 0.088 M. In short, it runs like this: as §1

As for GTAACTCGAAAGAGGTAC (((.(((....))).))), the Tm in series [1] amounted to 51.6 °C. Also, the folding enthalpy in series [2] was -28.7 kcal/mol.

GTAACTGGAAACAGCTAC (((.(((....))).))): the Tm in series [1] amounted to 34.2 °C. The folding enthalpy in series [2] is -30.1 kcal/mol.

Regarding GTAAGAGCGAAAGCTTAC (((..(((....)))))), the Tm in series [1] was 33.5 °C. For the same sequence, the folding enthalpy in series [2] is -14.9 kcal/mol.

With GTAAGCACGAAAGTGTAC (((..(((....)))))), the Tm in series [1] turned out to be 27.9 °C. The folding enthalpy in series [2] was -9.4 kcal/mol.

Consider GTAAGCGAAAGCTATAC ((((((....))).))), for which, in series [1], the Tm is 33.8 °C. The folding enthalpy in series [2] is -14.9 kcal/mol.

With GTAAGCGAAAGCTGTAC ((((((....))).))), the Tm in series [1] came to 43 °C. In addition, the folding enthalpy in series [2] was -15.7 kcal/mol.

GTAAGCGAAAGCTTTAC ((((((....))).))): the Tm in series [1] is 42 °C. Also, in series [2], the folding enthalpy is -12.9 kcal/mol.

For the sequence GTAAGCGCGAAAGCGTAC (((..(((....)))))), the Tm in series [1] was 28.8 °C. For the same sequence, the folding enthalpy in series [2] is -9.28 kcal/mol.

With GTAAGCGGAAACGCTTAC (((((((....))))))), in series [1], the Tm amounted to 65.2 °C. In addition, the folding enthalpy in series [2] is -36.1 kcal/mol.

With GTAAGCGGAAACGCTTGC (.(((((....))))).), the Tm in series [1] stood at 54.1 °C. Moreover, in series [2], the folding enthalpy was -22.7 kcal/mol.

GTAAGGACGAAAGTCTAC (((..(((....)))))): the Tm in series [1] stood at 30.2 °C. Further, in series [2], the folding enthalpy was -8.78 kcal/mol.

Regarding GTAAGGCGAAAGCCTAC (((.(((....)))))), the Tm in series [1] came out at 46 °C. In series [2], the folding enthalpy was -11.4 kcal/mol.

Regarding GTAAGGGCGAAAGCCTAC (((..(((....)))))), the Tm in series [1] amounted to 29.7 °C. Besides, in series [2], the folding enthalpy is -8.85 kcal/mol.

Consider GTAAGTCGAAAGACATAC (((.(((....))).))), for which the Tm in series [1] worked out at 38.7 °C. Also, the folding enthalpy in series [2] was -21.5 kcal/mol.

Take GTAATCGAAAGATACTAC ((((((....)))..))): in series [1], the Tm was determined as 31.4 °C. The folding enthalpy in series [2] was -18.4 kcal/mol.

As for GTAATCGAAAGATTAC ((((((....)))))), in series [1], the Tm amounted to 53.3 °C. Besides, in series [2], the folding enthalpy is -48.2 kcal/mol.

On to GTAATCGGAAACGATTAC (((((((....))))))), for which the Tm in series [1] came to 56.4 °C. The folding enthalpy in series [2] is -42.4 kcal/mol.

Consider GTAATCGGAAACGATTGC (.(((((....))))).), for which the Tm in series [1] turned out to be 48.2 °C. Moreover, the folding enthalpy in series [2] was -25.6 kcal/mol.

Take GTAATCGGAAACGGTTAC ((((.((....)).)))): the Tm in series [1] was 46.7 °C. Also, the folding enthalpy in series [2] is -33.2 kcal/mol.

For GTAATCTCGAAAGAGTAC (((..(((....)))))), in series [1], the Tm came out at 26.7 °C. Further, the folding enthalpy in series [2] is -10.9 kcal/mol.

With GTAATGGGAAACCACTAC (((.(((....))).))), the Tm in series [1] was determined as 27.6 °C. Also, the folding enthalpy in series [2] is -15.9 kcal/mol.

Take GTAATTCGAAAGAAATAC (((.(((....))).))): the Tm in series [1] was 33 °C. Further, the folding enthalpy in series [2] is -16.9 kcal/mol.

Turning to GTAATTCGAAAGAATAC (((.(((....)))))), the Tm in series [1] was found to be 32 °C. Besides, the folding enthalpy in series [2] was -15.2 kcal/mol.

For GTAATTGGAAACAGTTAC ((((.((....)).)))), the Tm in series [1] turned out to be 35.9 °C. In series [2], the folding enthalpy is -21.2 kcal/mol.

In the case of GTACAAGGAAACTTGCAC ((.((((....)))).)), the Tm in series [1] was found to be 34.1 °C. Besides, the folding enthalpy in series [2] is -25.4 kcal/mol.

As to GTACACCCGAAAGGGTAC (((..(((....)))))), the Tm in series [1] amounted to 33 °C. Besides, the folding enthalpy in series [2] was -9.29 kcal/mol.

As for GTACACCGAAAGGTATAC (((.(((....))).))), in series [1], the Tm stood at 39.1 °C. Also, in series [2], the folding enthalpy is -22.3 kcal/mol.

As to GTACACCGAAAGGTCTAC (((.(((....))).))), the Tm in series [1] is 30.9 °C. Moreover, the folding enthalpy in series [2] is -15.3 kcal/mol.

Take GTACACGGAAACGTGCAC ((.((((....)))).)): the Tm in series [1] came to 46.8 °C. The folding enthalpy in series [2] was -17.9 kcal/mol.

Turning to GTACAGAAATGTAC (((((....))))), the Tm in series [1] turned out to be 40.4 °C. In addition, the folding enthalpy in series [2] was -20.2 kcal/mol.

Consider GTACAGCGAAAGCTTAC (((.(((....)))))), for which the Tm in series [1] is 38.1 °C. For the same sequence, in series [2], the folding enthalpy is -13.1 kcal/mol.

For GTACAGGAAACTGTAC ((((((....)))))), the Tm in series [1] is 52.4 °C. For the same sequence, in series [2], the folding enthalpy was -41.6 kcal/mol.

As for GTACAGGCGAAAGCCTAC (((..(((....)))))), in series [1], the Tm turned out to be 34.9 °C. Also, the folding enthalpy in series [2] is -8.61 kcal/mol.

For the sequence GTACAGGGAAACCTGTAC (((((((....))))))), the Tm in series [1] was 59.4 °C. Besides, in series [2], the folding enthalpy was -40.3 kcal/mol.

Turning to GTACATCGAAAGATCTAC (((.(((....))).))), the Tm in series [1] was found to be 25.1 °C. In series [2], the folding enthalpy is -10.2 kcal/mol.

On to GTACATGGAAACACGTAC ((((.((....)).)))), for which the Tm in series [1] was 36.2 °C. Moreover, in series [2], the folding enthalpy is -21.9 kcal/mol.

Regarding GTACCAGGAAACTGGCAC ((.((((....)))).)), the Tm in series [1] came to 42.1 °C. In addition, the folding enthalpy in series [2] was -21.1 kcal/mol.
